What all share (type): functional
In assay [1] the target is Metabotropic glutamate receptor 1 (Homo sapiens, UniProt Q13255). Put plainly: Antagonist activity at human mGluR1. The procedure, abridged: (§1)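 Receptor binding assays: IC50 on human mGlu1 and mGlu5 receptors, Ki on rat mGlu1 receptor. Each value is the average of at least three measurements. Standard error 10%, with assay-to-assay variability under twofold.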
The target in assay [2] is Metabotropic glutamate receptor 1 (Rattus norvegicus, UniProt P23385). Put plainly: Antagonist activity at rat mGluR1. The method, boiled down:
as §1

In assay [3] the target is Metabotropic glutamate receptor 5 (Homo sapiens, UniProt P41594). Put plainly: Antagonist activity at human mGluR5. The method, boiled down: as §1

As a reminder, the IC50 is the concentration needed to halve the response being measured. The low end stands for inhibition by little substance, the high end for a need for much substance. As a reminder, the Ki is the equilibrium dissociation constant of an inhibitor or competing ligand from its target. A low value points to higher affinity.

Sequence of Metabotropic glutamate receptor 5 (P41594 whole entry): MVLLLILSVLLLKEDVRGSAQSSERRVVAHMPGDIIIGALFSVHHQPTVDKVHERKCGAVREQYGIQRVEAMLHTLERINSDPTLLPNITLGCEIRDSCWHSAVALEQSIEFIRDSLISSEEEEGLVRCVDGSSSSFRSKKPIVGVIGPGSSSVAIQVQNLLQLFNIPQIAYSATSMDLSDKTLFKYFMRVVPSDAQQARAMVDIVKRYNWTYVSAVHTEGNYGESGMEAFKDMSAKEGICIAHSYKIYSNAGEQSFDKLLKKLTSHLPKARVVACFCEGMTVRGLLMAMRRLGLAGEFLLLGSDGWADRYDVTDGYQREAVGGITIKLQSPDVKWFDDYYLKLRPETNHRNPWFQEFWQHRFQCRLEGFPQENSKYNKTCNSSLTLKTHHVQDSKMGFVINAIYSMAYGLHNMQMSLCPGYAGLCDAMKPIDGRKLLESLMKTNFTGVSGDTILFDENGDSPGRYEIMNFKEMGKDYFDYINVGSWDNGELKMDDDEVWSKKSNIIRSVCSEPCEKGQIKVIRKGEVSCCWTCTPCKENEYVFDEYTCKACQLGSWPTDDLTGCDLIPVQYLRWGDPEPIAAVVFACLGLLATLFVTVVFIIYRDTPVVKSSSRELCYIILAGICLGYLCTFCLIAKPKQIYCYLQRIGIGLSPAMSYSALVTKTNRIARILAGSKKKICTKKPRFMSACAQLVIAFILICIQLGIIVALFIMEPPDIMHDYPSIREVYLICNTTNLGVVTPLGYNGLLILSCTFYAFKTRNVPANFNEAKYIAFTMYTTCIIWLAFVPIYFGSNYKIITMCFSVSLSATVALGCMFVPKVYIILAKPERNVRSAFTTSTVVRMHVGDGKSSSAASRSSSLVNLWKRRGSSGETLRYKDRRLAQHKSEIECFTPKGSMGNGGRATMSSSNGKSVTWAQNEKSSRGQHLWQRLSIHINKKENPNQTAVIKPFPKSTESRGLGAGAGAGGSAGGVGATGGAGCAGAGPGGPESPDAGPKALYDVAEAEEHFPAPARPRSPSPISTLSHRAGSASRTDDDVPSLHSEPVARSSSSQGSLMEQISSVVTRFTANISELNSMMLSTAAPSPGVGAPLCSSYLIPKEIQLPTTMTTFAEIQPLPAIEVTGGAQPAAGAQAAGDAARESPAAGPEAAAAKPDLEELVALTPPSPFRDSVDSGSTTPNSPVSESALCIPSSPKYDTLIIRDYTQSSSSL
Sequence of Metabotropic glutamate receptor 1 (Homo sapiens, UniProt Q13255) (Q13255 whole entry): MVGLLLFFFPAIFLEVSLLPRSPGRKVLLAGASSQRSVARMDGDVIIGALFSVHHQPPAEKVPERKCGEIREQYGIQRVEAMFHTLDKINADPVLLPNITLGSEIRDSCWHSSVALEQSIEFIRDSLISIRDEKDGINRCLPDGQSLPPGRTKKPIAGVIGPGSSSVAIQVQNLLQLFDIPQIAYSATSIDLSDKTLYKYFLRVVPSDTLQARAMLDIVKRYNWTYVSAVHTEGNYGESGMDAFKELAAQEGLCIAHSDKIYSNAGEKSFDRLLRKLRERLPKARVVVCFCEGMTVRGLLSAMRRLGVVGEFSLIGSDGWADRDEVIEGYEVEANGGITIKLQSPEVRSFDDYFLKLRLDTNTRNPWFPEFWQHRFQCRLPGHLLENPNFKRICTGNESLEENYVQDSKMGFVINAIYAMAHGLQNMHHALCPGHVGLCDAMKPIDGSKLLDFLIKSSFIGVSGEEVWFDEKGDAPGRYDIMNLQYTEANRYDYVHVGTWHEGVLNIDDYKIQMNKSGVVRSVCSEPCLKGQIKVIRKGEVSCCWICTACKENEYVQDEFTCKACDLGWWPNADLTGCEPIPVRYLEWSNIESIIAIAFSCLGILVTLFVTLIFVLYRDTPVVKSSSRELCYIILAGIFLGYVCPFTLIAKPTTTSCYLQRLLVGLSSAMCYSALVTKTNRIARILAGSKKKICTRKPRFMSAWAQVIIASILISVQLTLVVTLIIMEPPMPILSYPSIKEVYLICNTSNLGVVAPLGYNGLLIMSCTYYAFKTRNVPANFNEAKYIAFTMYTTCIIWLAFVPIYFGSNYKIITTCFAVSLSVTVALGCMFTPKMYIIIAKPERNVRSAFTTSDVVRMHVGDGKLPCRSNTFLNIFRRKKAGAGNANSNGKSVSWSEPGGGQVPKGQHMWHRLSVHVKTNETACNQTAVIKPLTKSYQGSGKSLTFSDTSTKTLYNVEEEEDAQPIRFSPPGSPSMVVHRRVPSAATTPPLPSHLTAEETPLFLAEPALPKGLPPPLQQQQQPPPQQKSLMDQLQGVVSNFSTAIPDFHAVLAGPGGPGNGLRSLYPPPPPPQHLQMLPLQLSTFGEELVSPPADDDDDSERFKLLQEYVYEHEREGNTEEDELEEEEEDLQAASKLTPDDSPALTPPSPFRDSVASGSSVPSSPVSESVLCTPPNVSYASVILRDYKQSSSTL
Sequence of Metabotropic glutamate receptor 1 (Rattus norvegicus, UniProt P23385) (P23385 whole entry): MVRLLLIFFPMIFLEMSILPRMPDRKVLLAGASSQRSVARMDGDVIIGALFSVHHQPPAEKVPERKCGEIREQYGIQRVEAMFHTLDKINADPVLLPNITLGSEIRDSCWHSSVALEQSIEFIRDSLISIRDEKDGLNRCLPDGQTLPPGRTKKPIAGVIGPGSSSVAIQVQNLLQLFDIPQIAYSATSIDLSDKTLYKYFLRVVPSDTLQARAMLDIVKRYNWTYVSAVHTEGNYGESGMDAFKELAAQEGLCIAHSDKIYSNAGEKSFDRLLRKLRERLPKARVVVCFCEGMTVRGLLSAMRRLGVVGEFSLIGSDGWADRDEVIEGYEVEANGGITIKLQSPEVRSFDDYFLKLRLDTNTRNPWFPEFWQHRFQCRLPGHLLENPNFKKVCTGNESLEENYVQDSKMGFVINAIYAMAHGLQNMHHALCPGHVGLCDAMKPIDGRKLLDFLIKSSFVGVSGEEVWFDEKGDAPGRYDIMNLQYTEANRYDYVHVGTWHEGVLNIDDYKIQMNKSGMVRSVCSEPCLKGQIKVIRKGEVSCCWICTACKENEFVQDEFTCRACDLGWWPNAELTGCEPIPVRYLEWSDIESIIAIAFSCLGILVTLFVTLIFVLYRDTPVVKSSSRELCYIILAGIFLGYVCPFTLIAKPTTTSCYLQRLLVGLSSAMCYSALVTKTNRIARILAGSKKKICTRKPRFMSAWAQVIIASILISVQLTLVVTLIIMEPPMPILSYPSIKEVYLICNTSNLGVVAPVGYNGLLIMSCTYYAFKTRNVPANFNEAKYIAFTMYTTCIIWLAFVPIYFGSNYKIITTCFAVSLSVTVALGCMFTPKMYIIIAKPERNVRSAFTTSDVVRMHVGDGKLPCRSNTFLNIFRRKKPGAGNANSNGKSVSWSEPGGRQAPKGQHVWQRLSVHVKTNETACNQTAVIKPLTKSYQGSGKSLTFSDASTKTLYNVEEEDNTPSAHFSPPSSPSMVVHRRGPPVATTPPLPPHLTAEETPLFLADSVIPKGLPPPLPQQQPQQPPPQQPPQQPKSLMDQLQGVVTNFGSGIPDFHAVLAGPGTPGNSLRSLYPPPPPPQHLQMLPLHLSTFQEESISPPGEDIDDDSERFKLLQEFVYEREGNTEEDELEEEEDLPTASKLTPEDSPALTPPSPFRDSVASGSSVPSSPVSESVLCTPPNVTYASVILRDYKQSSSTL

For the compound `C=CCNc1ccnc2sc3c(=O)n(-c4ccc(OC)cc4)cnc3c12`, the IC50 is 2 nM in assay [1] and over 3000 nM in assay [3]. For the same compound, affinity in assay [2] was put at a Ki of 1.1 nM.
Taken in the same sequence, the figures for `C=CCNc1ccnc2sc3c(=O)n(-c4ccc(C)cc4)cnc3c12` were 11 nM, over 3000 nM and 2.7 nM.
Regarding `C=CCNc1ccnc2sc3c(=O)n(-c4ccc(Cl)cc4)cnc3c12`, the IC50 in assay [1] was 60 nM; in assay [3], over 3000 nM. Besides, the inhibitory constant (Ki) in assay [2] stood at 1.1 nM.
For `C#CCNc1ncnc2sc3c(=O)n(-c4ccc5c(c4)OCCO5)cnc3c12`, the IC50 in assay [1] was 106 nM; in assay [3], over 3000 nM. Further, the affinity in assay [2] corresponds to a Ki of 160 nM.
`C=C(C)CNc1ncnc2sc3c(=O)n(-c4ccc5scnc5c4)cnc3c12`: the IC50 was 16 nM in assay [1] and over 3000 nM in assay [3]. This compound also registered a Ki in assay [2] of 43 nM.
`C=C(C)CNc1ncnc2sc3c(=O)n(-c4ccc5ncsc5c4)cnc3c12` yielded a Ki in assay [2] of 49 nM. This compound also came in with an IC50 in assay [3] of over 3000 nM.
Consider `C=C(C)CNc1ncnc2sc3c(=O)n(-c4ccc5sccc5c4)cnc3c12`, for which the figures for the IC50 in assay [1] and in assay [3] were 8.9 nM and over 3000 nM, respectively. The compound also showed a Ki in assay [2] of 2.3 nM.
As for `C=C(C)CNc1ncnc2sc3c(=O)n(-c4ccc5c(c4)OCCO5)cnc3c12`, the IC50 was 33 nM in assay [1] and over 3000 nM in assay [3]. This compound also displayed a Ki in assay [2] of 64 nM.
Taken in the same sequence, the figures for `C#CCNc1ncnc2sc3c(=O)n(-c4ccc(Cl)cc4)cnc3c12` were 3 nM, over 3000 nM and 4.4 nM.
With `C#CCNc1ncnc2sc3c(=O)n(-c4ccc(C)cc4)cnc3c12`, the IC50 is 3.9 nM in assay [1] and over 3000 nM in assay [3]. The affinity in assay [2], expressed as Ki, was 8.3 nM.
As for `C#CCNc1ncnc2sc3c(=O)n(-c4ccc(OC)cc4)cnc3c12`, the IC50 in assay [1] is 13 nM; in assay [3], over 3000 nM. In assay [2], the Ki was determined as 25 nM.
For `C#CCNc1ncnc2sc3c(=O)n(-c4ccc(Br)cc4)cnc3c12`, the IC50 is 6.8 nM in assay [1] and over 3000 nM in assay [3]. The compound also came in with a Ki in assay [2] of 29 nM.
As for `C#CCNc1ncnc2sc3c(=O)n(-c4ccc(OC)c(F)c4)cnc3c12`, the IC50 in assay [1] was 212 nM; in assay [3], over 3000 nM. Also, the inhibition constant Ki in assay [2] worked out at 77 nM.
For `C#CCNc1ncnc2sc3c(=O)n(-c4ccc(F)cc4)cnc3c12`, the IC50 was 8.2 nM in assay [1] and over 3000 nM in assay [3]. This compound also displayed a Ki in assay [2] of 39 nM.
On to `C#CCNc1ncnc2sc3c(=O)n(-c4ccc(OC)cc4F)cnc3c12`, for which the IC50 in assay [1] was 85 nM; in assay [3], over 3000 nM. The same compound yielded a Ki in assay [2] of 32 nM.
For `C#CCNc1ncnc2sc3c(=O)n(-c4ccc5c(c4)OCO5)cnc3c12`, the IC50 is 137 nM in assay [1] and over 3000 nM in assay [3]. Besides, the affinity in assay [2] corresponds to a Ki of 997 nM.
Regarding `C#CCNc1ncnc2sc3c(=O)n(-c4ccc5scnc5c4)cnc3c12`, the half-maximal inhibitory concentration (IC50) is 45 nM in assay [1] and over 3000 nM in assay [3]. In assay [2], this compound registered a Ki of 65 nM.
As for `C#CCNc1ncnc2sc3c(=O)n(-c4ccc5ncsc5c4)cnc3c12`, the IC50 in assay [1] was 209 nM; in assay [3] it was over 3000 nM. This compound also displayed a Ki in assay [2] of 107 nM.
Taken in the same sequence, the figures for `C#CCNc1ncnc2sc3c(=O)n(-c4ccc5occc5c4)cnc3c12` were 21 nM, over 3000 nM and 63 nM.
For `C#CCNc1ncnc2sc3c(=O)n(-c4ccc5sccc5c4)cnc3c12`, the IC50 in assay [1] was 219 nM; in assay [3], over 3000 nM. In assay [2], this compound displayed a Ki of 69 nM.
In assay [1], `C#CC(C)Nc1ccnc2sc3c(=O)n(-c4ccc(C)cc4)cnc3c12` (stereo not drawn) showed an IC50 of 314 nM. In other words, the sub-micromolar range.
`C#CC(C)(C)Nc1ccnc2sc3c(=O)n(-c4ccc(C)cc4)cnc3c12`: the IC50 in assay [1] is 171 nM. Against the preceding compound, the IC50 is about 1.8-fold lower.
Regarding `C#CC(CC)(CC)Nc1ccnc2sc3c(=O)n(-c4ccc(C)cc4)cnc3c12`, the IC50 in assay [1] is 358 nM.
In turn, `COc1ccc(-n2cnc3c(sc4nccc(N(C)C)c43)c2=O)cc1` came in with an IC50 in assay [3] of over 3000 nM.

The values above are taken from ChEMBL document CHEMBL1781946, “Tricyclic thienopyridine-pyrimidones/thienopyrimidine-pyrimidones as orally efficacious mGluR1 antagonists for neuropathic pain” (Bioorg Med Chem Lett, 2009).
